Laboratory results from ChEMBL document CHEMBL5661986, “Discovery of the SMYD3 Inhibitor BAY-6035 Using Thermal Shift Assay (TSA)-Based High-Throughput Screening” (SLAS Discov, 2021).
Values after ≈ are worked out from the molar mass of the structure shown. Active and inactive are the calls of the source. No cut-off for these calls is given here.

Columns and labels:
[1] = molecular target: Histone-lysine N-methyltransferase SUV39H1 (Homo sapiens) (UniProt O43463); assay: Inhibition of SUV39H1 (unknown origin)
[2] = molecular target: Cyclin-dependent kinase 13 (Homo sapiens, UniProt Q14004); assay: Inhibition of CDK13 (unknown origin) by using c-myc peptide as substrate in presence of ATP
[3] = Kinetic solubility of the compound at pH 6.5; assay type: physicochemical; details: buffer, read-out: Kinetic_solubility
[4] = molecular target: T1, Histone-lysine N-methyltransferase SMYD3 (Homo sapiens, UniProt Q9H7B4); assay: Binding affinity to recombinant human SMYD3 expressed in Escherichia coli assessed as catalytic inhibition using DYDNPIFEKFGKGGTYPRRYHVSYHGK-Biotin as substrate by scintillation proximity assay
T1 sequence (Q9H7B4 whole entry): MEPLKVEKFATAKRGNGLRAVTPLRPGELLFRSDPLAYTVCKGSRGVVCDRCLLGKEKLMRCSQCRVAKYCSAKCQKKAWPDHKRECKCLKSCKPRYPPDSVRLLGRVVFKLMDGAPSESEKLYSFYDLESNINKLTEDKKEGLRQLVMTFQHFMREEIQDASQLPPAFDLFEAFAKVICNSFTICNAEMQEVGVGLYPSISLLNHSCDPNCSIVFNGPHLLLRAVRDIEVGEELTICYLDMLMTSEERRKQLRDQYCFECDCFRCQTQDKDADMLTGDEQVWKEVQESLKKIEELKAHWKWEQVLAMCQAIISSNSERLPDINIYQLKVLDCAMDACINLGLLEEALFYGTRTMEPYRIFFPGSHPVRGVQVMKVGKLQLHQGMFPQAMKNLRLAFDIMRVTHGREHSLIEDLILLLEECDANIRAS

[5] = molecular target: MAP kinase-interacting serine/threonine-protein kinase 1 (Homo sapiens, UniProt Q9BUB5); assay: Inhibition of MKNK1 (unknown origin) in presence of ATP
[6] = molecular target: Histone-lysine N-methyltransferase, H3 lysine-36 specific (Homo sapiens) (UniProt Q96L73); assay: Inhibition of NSD1 (unknown origin)
[7] = molecular target: Protein arginine N-methyltransferase 5 (Homo sapiens) (UniProt O14744); assay: Inhibition of PRMT5 (unknown origin)
[8] = test system: SUD4; assay: Antiproliferative activity against human SU-DHL-4 cells assessed as inhibition of cell viability measured for 3 to 5 days by alamar blue staining based assay; assay type: functional
[9] = molecular target: Histone-lysine N-methyltransferase 2C (Homo sapiens) (UniProt Q8NEZ4); assay: Inhibition of MLL3 (unknown origin)
[10] = molecular target: T2, Histone-lysine N-methyltransferase SMYD3 (Homo sapiens) (UniProt Q9H7B4); assay: Binding affinity to recombinant human SMYD3 expressed in Escherichia coli assessed as fold change at varying MAP3K2 substrate concentration of upto 150 uM with 10 fold Km concentration by scintillation proximity assay
T2 sequence (whole entry): T1 sequence (Q9H7B4 whole entry)
Summary of the method: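 SPA, 10 nM SMYD3 methylating biotinylated MAP3K2 249–273 peptide with 3H-SAM in 20 mM Tris pH 9, 2.5 mM DTT, 0.01% Triton X-100; 40 min, 23 °C, GuHCl quench.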

[11] = molecular target: Serine/threonine-protein kinase 4 (Homo sapiens, UniProt Q13043); assay: Inhibition of MST1 (unknown origin)
[12] = test system: COLO-679; assay: Antiproliferative activity against human COLO-679 cells assessed as inhibition of cell viability measured for 3 to 5 days by alamar blue staining based assay; assay type: functional
[13] = molecular target: Dual specificity mitogen-activated protein kinase kinase 5 (Homo sapiens, UniProt Q13163); assay: Inhibition of MEK5 (unknown origin) by competition binding assay
[14] = molecular target: DNMT3A2/3L complex (Homo sapiens) (UniProt Q9Y6K1+Q9UJW3); assay: Inhibition of DNMT3A/DNMT3L (unknown origin); assay type: protein-complex assay
[15] = molecular target: N-lysine methyltransferase KMT5A (Homo sapiens) (UniProt Q9NQR1); assay: Inhibition of SETD8 (unknown origin)
[16] = molecular target: T2, Histone-lysine N-methyltransferase SMYD3 (Homo sapiens); assay: Binding affinity to biotinylated SMYD3 (unknown origin) assessed as association rate constant (Kon) using S-adenosyl-l-methionine as substrate by surface plasmon resonance analysis
Summary of the method: (§1)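 Biotinylated SMYD3 (aa 1–428) captured (~4700 RU) on streptavidin chip, empty reference flow cell; 25 °C; running buffer 20 mM HEPES pH 7.4, 150 mM NaCl, 3 mM EDTA, 0.05% Tween-20, 2% DMSO, plus 50 µM SAM. Single-cycle kinetics, five concentrations 25–2000 nM, 60 s contact, 300 s dissociation, 30 µL/min; triplicate.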

[17] = molecular target: Mitogen-activated protein kinase 14 (Homo sapiens, UniProt Q16539); assay: Inhibition of p38alpha (unknown origin) by competition binding assay
[18] = molecular target: METTL3/METTL14 (Homo sapiens) (UniProt Q86U44+Q9HCE5); assay: Inhibition of METTL3/METTL14 (unknown origin); assay type: protein-complex assay
[19] = molecular target: T2, Histone-lysine N-methyltransferase SMYD3 (Homo sapiens); assay: Binding affinity to biotinylated SMYD3 (unknown origin) assessed as dissociation rate constant (Koff) using S-adenosyl-l-methionine as substrate by surface plasmon resonance analysis; summary of the method: as §1
[20] = molecular target: N-lysine methyltransferase SMYD2 (Homo sapiens) (UniProt Q9NRG4); assay: Inhibition of SMYD2 (unknown origin)
[21] = Antiproliferative activity against human NCI-H2110 cells assessed as inhibition of cell viability measured for 3 to 5 days by alamar blue staining based assay; assay type: functional
[22] = molecular target: Cyclin-dependent kinase 12 (Homo sapiens, UniProt Q9NYV4); assay: Inhibition of CDK12 (unknown origin) by using c-myc peptide as substrate in presence of ATP
[23] = molecular target: Vascular endothelial growth factor receptor 2 (Homo sapiens, UniProt P35968); assay: Inhibition of KDR (unknown origin) by HTRF assay
[24] = molecular target: Serine/threonine-protein kinase TBK1 (Homo sapiens, UniProt Q9UHD2); assay: Inhibition of TBK1 (unknown origin) in presence of ATP by HTRF assay
[25] = Lipophilicity, log D of the compound at pH 7.5; assay type: physicochemical; details: buffer
[26] = molecular target: NUAK family SNF1-like kinase 1 (Homo sapiens, UniProt O60285); assay: Inhibition of NUAK1 (unknown origin) in presence of ATP
[27] = test system: HaCaT; assay: Antiproliferative activity against human HaCaT cells assessed as inhibition of cell viability measured for 3 to 5 days by alamar blue staining based assay; assay type: functional
[28] = test system: PaTu 8988t; assay: Antiproliferative activity against human PaTu 8988t cells assessed as inhibition of cell viability measured for 3 to 5 days by alamar blue staining based assay; assay type: functional
[29] = molecular target: Protein arginine N-methyltransferase 1 (Homo sapiens) (UniProt Q99873); assay: Inhibition of PRMT1 (unknown origin)
[30] = molecular target: Mitogen-activated protein kinase 7 (Homo sapiens, UniProt Q13164); assay: Inhibition of GST-tagged ERK5 catalytic domain (unknown origin) in presence of ATP
[31] = molecular target: Interleukin-1 receptor-associated kinase 1 (Homo sapiens, UniProt P51617); assay: Inhibition of IRAK1 (unknown origin) in presence of ATP
[32] = molecular target: Protein arginine N-methyltransferase 9 (Homo sapiens) (UniProt Q6P2P2); assay: Inhibition of PRMT9 (unknown origin)
[33] = molecular target: High affinity nerve growth factor receptor (Homo sapiens, UniProt P04629); assay: Inhibition of human TRK-A

Sequence of N-lysine methyltransferase KMT5A (Homo sapiens) (Q9NQR1 whole entry): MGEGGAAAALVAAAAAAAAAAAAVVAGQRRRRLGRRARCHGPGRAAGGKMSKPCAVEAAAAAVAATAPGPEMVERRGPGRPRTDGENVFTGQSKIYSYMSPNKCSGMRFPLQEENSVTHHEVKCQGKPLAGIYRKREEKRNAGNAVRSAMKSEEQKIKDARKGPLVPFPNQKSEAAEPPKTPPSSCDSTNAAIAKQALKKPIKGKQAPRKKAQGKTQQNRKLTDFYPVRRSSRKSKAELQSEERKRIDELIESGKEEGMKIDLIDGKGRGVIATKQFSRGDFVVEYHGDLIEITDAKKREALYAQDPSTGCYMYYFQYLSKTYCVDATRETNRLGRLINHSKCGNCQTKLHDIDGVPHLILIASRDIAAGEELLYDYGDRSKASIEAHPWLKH
Sequence of Histone-lysine N-methyltransferase, H3 lysine-36 specific (Homo sapiens) (Q96L73 whole entry): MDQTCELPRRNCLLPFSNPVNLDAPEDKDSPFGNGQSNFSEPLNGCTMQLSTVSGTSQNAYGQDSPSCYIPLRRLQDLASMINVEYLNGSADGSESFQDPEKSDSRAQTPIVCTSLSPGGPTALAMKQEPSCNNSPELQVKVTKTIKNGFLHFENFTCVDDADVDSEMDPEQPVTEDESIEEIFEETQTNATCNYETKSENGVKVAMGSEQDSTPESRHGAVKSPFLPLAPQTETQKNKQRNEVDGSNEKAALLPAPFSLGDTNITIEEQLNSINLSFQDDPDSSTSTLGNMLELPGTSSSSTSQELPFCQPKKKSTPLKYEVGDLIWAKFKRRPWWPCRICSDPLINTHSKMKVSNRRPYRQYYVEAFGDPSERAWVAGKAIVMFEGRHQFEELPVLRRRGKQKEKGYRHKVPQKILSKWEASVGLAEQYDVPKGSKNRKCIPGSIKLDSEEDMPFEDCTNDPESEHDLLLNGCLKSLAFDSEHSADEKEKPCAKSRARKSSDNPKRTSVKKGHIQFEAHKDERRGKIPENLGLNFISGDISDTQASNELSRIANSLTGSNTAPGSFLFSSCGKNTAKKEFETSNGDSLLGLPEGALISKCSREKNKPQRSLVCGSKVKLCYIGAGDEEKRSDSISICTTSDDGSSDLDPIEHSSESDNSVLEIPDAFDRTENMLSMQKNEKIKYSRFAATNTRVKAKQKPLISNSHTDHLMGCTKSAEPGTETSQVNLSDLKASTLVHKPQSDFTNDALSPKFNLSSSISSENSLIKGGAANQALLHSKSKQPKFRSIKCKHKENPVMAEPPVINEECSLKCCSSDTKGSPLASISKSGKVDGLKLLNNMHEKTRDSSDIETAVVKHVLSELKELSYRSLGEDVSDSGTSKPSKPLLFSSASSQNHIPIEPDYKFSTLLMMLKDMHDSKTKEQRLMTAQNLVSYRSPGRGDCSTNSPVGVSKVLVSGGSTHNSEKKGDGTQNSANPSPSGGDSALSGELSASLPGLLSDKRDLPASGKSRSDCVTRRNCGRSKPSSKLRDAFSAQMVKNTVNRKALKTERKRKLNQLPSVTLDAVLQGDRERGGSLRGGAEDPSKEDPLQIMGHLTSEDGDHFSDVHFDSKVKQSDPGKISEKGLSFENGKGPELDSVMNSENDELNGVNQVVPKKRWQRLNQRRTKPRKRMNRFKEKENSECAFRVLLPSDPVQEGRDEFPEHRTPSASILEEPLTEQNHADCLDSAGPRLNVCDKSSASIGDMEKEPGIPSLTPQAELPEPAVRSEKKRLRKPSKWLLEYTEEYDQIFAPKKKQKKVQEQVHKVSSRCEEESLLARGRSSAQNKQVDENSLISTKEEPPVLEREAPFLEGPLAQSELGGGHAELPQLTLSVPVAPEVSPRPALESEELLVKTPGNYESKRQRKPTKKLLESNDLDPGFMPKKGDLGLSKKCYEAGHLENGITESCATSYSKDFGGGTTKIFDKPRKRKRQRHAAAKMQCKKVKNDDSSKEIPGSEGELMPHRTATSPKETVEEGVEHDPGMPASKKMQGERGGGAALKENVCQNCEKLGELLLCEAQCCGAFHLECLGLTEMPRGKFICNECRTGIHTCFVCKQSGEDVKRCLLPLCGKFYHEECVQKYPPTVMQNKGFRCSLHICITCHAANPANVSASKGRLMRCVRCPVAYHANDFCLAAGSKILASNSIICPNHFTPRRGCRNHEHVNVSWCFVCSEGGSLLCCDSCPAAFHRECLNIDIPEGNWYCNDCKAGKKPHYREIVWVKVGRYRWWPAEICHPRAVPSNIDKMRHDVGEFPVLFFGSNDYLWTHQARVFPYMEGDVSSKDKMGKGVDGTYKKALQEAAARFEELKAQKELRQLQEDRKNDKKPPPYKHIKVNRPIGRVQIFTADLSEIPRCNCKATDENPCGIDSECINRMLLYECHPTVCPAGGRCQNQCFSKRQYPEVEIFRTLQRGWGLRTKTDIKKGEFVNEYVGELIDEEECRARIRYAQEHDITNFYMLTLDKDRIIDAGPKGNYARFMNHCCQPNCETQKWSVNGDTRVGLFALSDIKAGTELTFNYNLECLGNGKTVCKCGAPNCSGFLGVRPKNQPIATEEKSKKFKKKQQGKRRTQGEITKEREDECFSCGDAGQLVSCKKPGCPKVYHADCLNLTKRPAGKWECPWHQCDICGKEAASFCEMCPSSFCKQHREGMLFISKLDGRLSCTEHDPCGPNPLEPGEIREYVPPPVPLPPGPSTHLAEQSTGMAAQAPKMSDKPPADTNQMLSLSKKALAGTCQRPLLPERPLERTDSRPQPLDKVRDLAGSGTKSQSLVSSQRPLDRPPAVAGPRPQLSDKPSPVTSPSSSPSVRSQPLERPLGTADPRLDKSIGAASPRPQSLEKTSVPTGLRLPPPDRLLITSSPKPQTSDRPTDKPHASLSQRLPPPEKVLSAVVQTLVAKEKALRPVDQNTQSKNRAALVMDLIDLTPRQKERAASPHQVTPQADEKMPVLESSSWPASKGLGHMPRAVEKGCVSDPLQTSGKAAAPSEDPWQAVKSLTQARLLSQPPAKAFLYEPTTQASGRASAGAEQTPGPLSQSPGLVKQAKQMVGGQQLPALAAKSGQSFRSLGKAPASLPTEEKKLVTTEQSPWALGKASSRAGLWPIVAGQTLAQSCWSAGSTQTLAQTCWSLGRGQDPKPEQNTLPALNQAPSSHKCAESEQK
Sequence of MAP kinase-interacting serine/threonine-protein kinase 1 (Q9BUB5 whole entry): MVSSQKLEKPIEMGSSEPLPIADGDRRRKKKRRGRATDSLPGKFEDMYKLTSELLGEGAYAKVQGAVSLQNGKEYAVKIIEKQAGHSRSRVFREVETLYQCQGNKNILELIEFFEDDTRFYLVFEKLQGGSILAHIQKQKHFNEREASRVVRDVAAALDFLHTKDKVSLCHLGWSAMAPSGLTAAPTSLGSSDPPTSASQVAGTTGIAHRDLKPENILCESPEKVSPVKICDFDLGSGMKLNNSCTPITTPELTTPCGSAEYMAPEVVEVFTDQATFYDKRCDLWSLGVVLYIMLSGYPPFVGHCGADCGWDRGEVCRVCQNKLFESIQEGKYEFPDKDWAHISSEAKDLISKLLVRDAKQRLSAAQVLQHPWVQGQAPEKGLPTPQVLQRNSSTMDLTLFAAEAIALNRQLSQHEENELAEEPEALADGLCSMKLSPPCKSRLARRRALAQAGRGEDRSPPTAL
Sequence of Serine/threonine-protein kinase TBK1 (Q9UHD2 whole entry): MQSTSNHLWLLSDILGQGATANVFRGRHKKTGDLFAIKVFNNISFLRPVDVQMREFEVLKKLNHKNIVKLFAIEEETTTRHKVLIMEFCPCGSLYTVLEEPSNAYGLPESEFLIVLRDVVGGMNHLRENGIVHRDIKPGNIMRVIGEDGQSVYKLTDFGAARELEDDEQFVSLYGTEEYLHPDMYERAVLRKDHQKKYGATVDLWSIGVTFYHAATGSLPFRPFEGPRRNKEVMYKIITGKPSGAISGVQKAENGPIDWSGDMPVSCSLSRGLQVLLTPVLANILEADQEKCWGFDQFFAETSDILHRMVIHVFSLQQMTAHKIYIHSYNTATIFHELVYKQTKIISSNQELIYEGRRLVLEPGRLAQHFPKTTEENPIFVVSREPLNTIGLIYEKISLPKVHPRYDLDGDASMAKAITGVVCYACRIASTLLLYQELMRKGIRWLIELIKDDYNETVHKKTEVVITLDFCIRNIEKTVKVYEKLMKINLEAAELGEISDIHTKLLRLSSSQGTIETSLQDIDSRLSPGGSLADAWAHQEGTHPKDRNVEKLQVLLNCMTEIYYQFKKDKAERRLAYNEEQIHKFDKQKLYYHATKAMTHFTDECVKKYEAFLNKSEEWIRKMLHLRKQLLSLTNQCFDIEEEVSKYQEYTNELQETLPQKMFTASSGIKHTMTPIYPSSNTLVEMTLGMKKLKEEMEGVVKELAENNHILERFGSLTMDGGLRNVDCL
Sequence of Protein arginine N-methyltransferase 5 (Homo sapiens) (O14744 whole entry): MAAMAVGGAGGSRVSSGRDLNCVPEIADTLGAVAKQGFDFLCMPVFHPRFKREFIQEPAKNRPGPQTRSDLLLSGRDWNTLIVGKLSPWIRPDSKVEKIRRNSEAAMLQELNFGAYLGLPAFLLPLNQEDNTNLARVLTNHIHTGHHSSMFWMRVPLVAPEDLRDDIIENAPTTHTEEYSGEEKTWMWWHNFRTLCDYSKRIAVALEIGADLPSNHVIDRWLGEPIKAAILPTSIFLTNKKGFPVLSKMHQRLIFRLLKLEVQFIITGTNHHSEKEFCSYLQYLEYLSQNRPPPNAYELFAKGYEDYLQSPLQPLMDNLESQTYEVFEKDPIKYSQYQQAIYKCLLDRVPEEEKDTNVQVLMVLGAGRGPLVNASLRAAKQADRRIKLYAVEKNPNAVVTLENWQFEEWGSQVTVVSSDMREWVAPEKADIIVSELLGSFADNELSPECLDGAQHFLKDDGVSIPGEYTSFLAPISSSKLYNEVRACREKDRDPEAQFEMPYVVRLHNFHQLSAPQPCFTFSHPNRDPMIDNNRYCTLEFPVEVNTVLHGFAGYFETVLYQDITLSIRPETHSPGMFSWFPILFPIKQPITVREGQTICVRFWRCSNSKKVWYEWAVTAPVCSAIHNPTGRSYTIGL

SMILES: C[C@H]1CC(=O)Nc2cc(C(=O)NCCC3CC3)ccc2N1C(=O)N1CC2CC2C1 (stereo partly drawn)
- inhibition [1]: inactive
- IC50 [2]: > 20 µM
- solubility kinetic [3]: 363 µg/mL (≈ 915 µM)
- IC50 [4]: 0.088 µM
- IC50 [5]: > 20 µM
- inhibition [6]: inactive
- inhibition [7]: inactive
- IC50 [8]: > 10 µM
- inhibition [9]: inactive
- fold change (FC) [10]: 4
- IC50 [11]: > 20 µM
- IC50 [12]: > 10 µM
- IC50 [13]: > 20 µM
- inhibition [14]: inactive
- inhibition [15]: inactive
- Ka [16]: 3.1 10^5/M/s
- IC50 [17]: > 20 µM
- inhibition [18]: inactive
- Kdiss [19]: 3 10^-2/s
- inhibition [20]: inactive
- IC50 [21]: > 10 µM
- IC50 [22]: > 20 µM
- IC50 [23]: > 20 µM
- IC50 [24]: > 20 µM
- logD [25]: 1.9
- IC50 [26]: > 20 µM
- IC50 [27]: > 10 µM
- IC50 [28]: > 10 µM
- inhibition [29]: inactive
- IC50 [30]: > 20 µM
- IC50 [31]: > 20 µM
- inhibition [32]: inactive
- IC50 [33]: > 20 µM
